A selection: hits, their analogues and other compounds. The true share with any hit is near 12%.
L major viab: inhibitors of Leishmania major promastigote growth; Leishmania major promastigotes, resazurin fluorescence viability; inhibition, % at 10 µM; 200,000 tested, 9% active; in the data active means inhibition above about 50%;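 further: promastigotes grown with compound for 44 hours at 28 °C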
bCat nuc transl: modulators of beta-catenin nuclear translocation | HeLa beta-catenin nuclear translocation, immunofluorescence imaging | nuclear translocation activity, % at 5 µM | 190,000 tested, 0.3% active | AID 1665;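 active means nuclear translocation activity above 50% at 5 µM, with a well cell count of 50 or more; inconclusive means wells under 50 cells across six images, flagged as toxic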;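 further: per-cell ratio of nuclear to cytoplasmic median beta-catenin stain intensity; plate controls were DMSO negative control for no effect and GSK-3 inhibitor IX positive control for full effect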
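Assay system: human HeLa cells, native beta-catenin; doses: 5 µM primary, 0.02–20 µM confirmation; incubation: compound treatment 24 h, 37°C, 5% CO2; technique: fluorescence imaging of beta-catenin antibody stain plus DAPI; measure: % activation, nuclear-to-cytoplasmic median beta-catenin signal ratio per cell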
Dynein cargo inh: dynein cargo transport inhibition; 3617.4 mouse cells, GR-EGFP nuclear translocation imaging; test concentration mostly 20 µM; stimulated with dexamethasone, 1 µM; active compounds read low; z-score, hits read low; 220,000 tested, 0.47% active; AID 1381;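 active means plate z-score of nuclear minus cytoplasmic receptor signal below a set negative limit, without overly bright fluorescence or cell loss, cut at about -3.5 in these data, passing the limit was not always enough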;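 further: z-score of nuclear minus cytoplasmic ring GR-EGFP intensity difference per well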
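Schedule: 48 h induction, then 1 h compound, then 30 min agonist, 37 °C. Buffer or medium: tetracycline-free induction medium containing charcoal-stripped FBS. Reagent: 1.0 µM final dexamethasone stimulus. Evaluation: nuclear versus cytoplasmic GR-EGFP signal, averaged per well. Signal: high-content fluorescence imaging after fixation.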
MT stabilize HCS: microtubule stabilization, imaging screen; AID 2205; HeLa tubulin immunostaining HCS, 24 h; share of cells brighter than vehicle mean+2SD; 200,000 tested, 0.83% active; % tubulin-high responders, % at 10 µM;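 active means plate Z-score above 3 for both tubulin-high and condensed-nucleus cell shares, with cell loss under 80%, at 10 µM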;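 further: anti alpha tubulin signal scored within the nucleus-defined area of each cell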
Autophagy mod: alters autophagy in cells | MEF GFP-LC3 puncta imaging; test concentration mostly 10 µM | calls only at 10 µM (by protocol) | 190,000 tested, 0.98% active;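 active means percentage of spot-positive cells more than 3 SD above its plate mean, without a fluorescence outlier flag or 80% toxicity; inconclusive means no clear call, values can overlap the other calls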;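 further: spot-positive cell cutoff set from DMSO-treated cells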
CHOP inh: blocks CHOP induction under ER stress. CHO-K1 CHOP-promoter luciferase, tunicamycin-induced, 15-18 h. inhibition, % at 10 µM. 220,000 tested, 3.8% active;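 active means compounds that reduced the stress-induced luciferase reporter signal by more than about 70% of percent inhibition, limit read from the data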;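 further: 0% = tunicamycin plus vehicle and 100% = wells without tunicamycin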
An asterisk follows results filed as active; i = inactive; ? = inconclusive; . = no result given; + = active, no number.

SMILES | L major viab | bCat nuc transl | Dynein cargo inh | MT stabilize HCS | Autophagy mod | CHOP inh
CN(C)S(=O)(=O)c1ccc(NC(=O)CN2CCC(Cc3ccccc3)CC2)cc1 | 76.0* | -2.7 | 0.18 | 3.2 | i | -24.2
O=C(C1CCN(S(=O)(=O)c2ccc3c(c2)OCCO3)CC1)N1CCc2ccccc21 | -2.7 | -3.4 | 0.624 | 3.2 | i | 41.4
COc1cc(CN2CCC(C(=O)N3CCCC(C)C3)CC2)cc(Br)c1O (stereo unspecified) | 75.6* | -7.6 | 0.967 | 5.1 | i | -29.8
Cc1cccc(N2C(=O)CN(Cc3sccc3C)C2=S)c1 | 22.0 | -1.1 | 0.679 | 4.6 | i | 21.6
O=C(C1=C[C@@H](c2ccc(C(F)(F)F)cc2)C[C@@H](OCc2ccc(CO)cc2)O1)N1CCN(Cc2ccc3c(c2)OCO3)CC1 | 55.9* | 0.6 | 2.8 | 3.0 | i | -1.0
CCC(=O)NC(c1ccc(C)cc1)c1cc([N+](=O)[O-])c2cccnc2c1O (stereo unspecified) | -7.7 | 0.3 | 0.81 | 3.2 | i | 23.2
CCC(C)NS(=O)(=O)c1ccc(S(=O)(=O)N(CCc2ccc(OC)c(OC)c2)Cc2cccs2)cc1 (stereo unspecified) | 55.1* | 1.7 | -0.217 | 3.2 | i | 49.1
CCOc1cc(/C=C(\C#N)C(=O)NCC2CCCO2)ccc1O (stereo unspecified) | 64.1* | 0.1 | -0.488 | 2.6 | i | 14.8
O=C(NC(=S)Nc1cccc(CO)c1)c1ccc(-c2ccccc2)cc1 | 56.8* | -1.7 | -0.497 | 2.8 | i | -0.7
COc1cc(/C=C/C(=O)O)ccc1OS(=O)(=O)c1cc(C)ccc1C | -1.9 | -3.8 | -0.746 | 3.7 | i | -17.7
CCN1CCc2c(OCC(=O)N3N=C(c4cccs4)CC3c3ccc(F)cc3)cccc2C1=O (stereo unspecified) | 19.2 | -2.1 | 0.377 | 3.4 | i | 13.6
Cc1ccc(NC(=O)C2C3CCCC2C3c2ccccc2)c(C)c1 (stereo unspecified) | 83.8* | . | 1.44 | 1.9 | i | 22.3
CS(=O)(=O)N(CC(O)CON=C1c2ccccc2-c2ccccc21)c1ccc(F)cc1 (stereo unspecified) | -1.8 | -0.3 | 1.75 | 1.0 | i | 73.0*
CC(=O)Nc1ccc(NC(=O)C(C)OC(=O)CNS(=O)(=O)c2cccc(Cl)c2)cc1 (stereo unspecified) | 82.3* | -4.3 | -0.694 | 1.7 | i | 7.7
CCOc1ccc(C(=O)N(Cc2ccc(OC)cc2)Cc2cc3cc(OC)ccc3[nH]c2=O)cc1 | -2.2 | 0.7 | -0.45 | 1.9 | i | 21.4
CCOc1ccc(NC(=O)CCSc2nc3c(c(CC)c2C#N)C(=O)CC(C)(C)C3)cc1 | 17.9 | 1.7 | -0.746 | 2.2 | i | 54.4
Cc1ccc(CNC(=O)CSc2c3c(nc4cc(Cl)ccc24)CCCC3)o1 | 44.1 | -9.4 | -3.3 | 4.9 | i | 0.9
COCCNC(=O)C1CCN(S(=O)(=O)c2c(C)noc2/C=C/c2cccs2)CC1 | . | -0.8 | -0.839 | . | . | 4.7
O=C(Cc1ccc(-n2c(=O)c3sccc3n(CC(=O)Nc3ccccc3F)c2=O)cc1)NCc1ccco1 | -4.4 | -4.9 | -0.747 | 1.4 | i | -6.0
COc1ccc(-c2ccc(=O)n(CC(=O)N3CCN(c4ccccc4OC)CC3)n2)cc1 | 92.3* | . | 2.58 | 3.0 | i | .
NC(=O)CSc1ccc(-c2ccc(F)cc2)nn1 | -5.1 | -1.0 | 0.724 | 3.0 | i | 0.8
Cn1c(=O)oc2cc(S(=O)(=O)N3CCC(C(=O)NCc4ccc(F)cc4)CC3)ccc21 | -7.0 | . | -0.763 | 3.9 | + | 4.5
O=C1CC(N2CCC(Cc3ccccc3)CC2)C(=O)N1CCc1ccccc1 (stereo unspecified) | 19.2 | . | -0.635 | 1.1 | i | 71.7*
S=C(Nc1ccc2nsnc2c1)NC1CCCCC1 | 81.6* | -1.6 | -0.305 | 1.3 | i | 12.1
C=CCNC(=S)N/N=C/c1ccc(OCc2ccccc2Cl)cc1 | -2.8 | 1.1 | -0.478 | 2.8 | i | 92.3*
N#Cc1ccc(OCCOCCNC2CCCC2)cc1 | 81.4* | 1.2 | 0.878 | 2.4 | i | -17.1
CC(C)CNc1nc(SCC(=O)Nc2ccccc2)nc(N2CCOCC2)n1 | 0.1 | -5.1 | -0.718 | 0.5 | i | 20.3
CCCCC(=O)c1ccc(O)cc1 | -9.0 | -3.2 | -0.935 | 0.7 | i | 20.3
